ChEMBL document CHEMBL1146986, “Synthesis and SAR studies of very potent imidazopyridine antiprotozoal agents” (Bioorg Med Chem Lett, 2006)
Calls of active or inactive are those of the source. No cut-off for these calls is given here.

Key:
Eimeria acervulina [1] = assay: Antiparasitic activity against Eimeria acervulina in chicken at 25 ppm in feed assessed as percent reduction in oocyst; assay type: functional; set-up: scale not given: the % may be the effect or the level left
How it was run: (§1)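 Infected chickens given compound orally in feed (ppm), seven-day in vivo efficacy model; activity quantified from oocyst shedding and graded as percent oocyst reduction versus infection.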

Eimeria tenella [2] = assay: Antiparasitic activity against Eimeria tenella in chicken at 25 ppm in feed assessed as percent reduction in oocyst; assay type: functional; set-up: scale not given: the % may be the effect or the level left; how it was run: as §1
[3] = biological target: cGMP-dependent protein kinase (Eimeria tenella, UniProt Q8MMZ8); assay: Inhibitory activity against PKG
cGMP-dependent protein kinase, sequence (Q8MMZ8 whole entry): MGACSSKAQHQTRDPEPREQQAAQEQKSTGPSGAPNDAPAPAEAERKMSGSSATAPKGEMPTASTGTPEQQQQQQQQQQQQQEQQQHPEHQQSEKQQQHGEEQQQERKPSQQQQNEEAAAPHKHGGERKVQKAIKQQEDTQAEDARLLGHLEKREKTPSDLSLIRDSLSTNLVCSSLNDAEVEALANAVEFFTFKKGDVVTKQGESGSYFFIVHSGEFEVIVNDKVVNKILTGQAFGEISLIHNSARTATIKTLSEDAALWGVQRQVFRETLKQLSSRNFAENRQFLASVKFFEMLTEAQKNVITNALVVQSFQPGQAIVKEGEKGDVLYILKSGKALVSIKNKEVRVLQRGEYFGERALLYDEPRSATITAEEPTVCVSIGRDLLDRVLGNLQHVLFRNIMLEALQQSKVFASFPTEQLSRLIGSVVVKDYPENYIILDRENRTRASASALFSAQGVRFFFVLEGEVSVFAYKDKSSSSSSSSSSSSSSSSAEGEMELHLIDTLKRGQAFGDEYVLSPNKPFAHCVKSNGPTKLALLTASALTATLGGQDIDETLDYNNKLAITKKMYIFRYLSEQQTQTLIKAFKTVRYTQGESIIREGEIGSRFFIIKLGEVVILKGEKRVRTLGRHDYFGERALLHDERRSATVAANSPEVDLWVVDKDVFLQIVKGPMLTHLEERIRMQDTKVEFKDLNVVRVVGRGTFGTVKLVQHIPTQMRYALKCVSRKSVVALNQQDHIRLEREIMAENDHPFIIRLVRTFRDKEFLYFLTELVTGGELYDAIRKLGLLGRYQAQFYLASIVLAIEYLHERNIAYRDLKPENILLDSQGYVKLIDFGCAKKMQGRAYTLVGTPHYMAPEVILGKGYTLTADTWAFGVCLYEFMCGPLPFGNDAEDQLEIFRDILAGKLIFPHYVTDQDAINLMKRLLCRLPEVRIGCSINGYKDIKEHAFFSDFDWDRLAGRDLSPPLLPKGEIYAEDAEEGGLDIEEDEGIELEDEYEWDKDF

Eimeria tenella [4] = assay: Antiparasitic activity against Eimeria tenella in chicken at 12.5 ppm in feed assessed as percent reduction in oocyst; assay type: functional; set-up: scale not given: the % may be the effect or the level left; how it was run: as §1
Eimeria acervulina [5] = assay: Antiparasitic activity against Eimeria acervulina in chicken at 6.25 ppm in feed assessed as percent reduction in oocyst; assay type: functional; set-up: scale not given: the % may be the effect or the level left
How it was run: (§2)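 Seven-day in vivo anticoccidial model in chickens infected with E. tenella and E. acervulina. Compound is given orally in feed (ppm). Oocyst shedding from infected birds is quantified, and activity is graded by percent oocyst reduction.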

Eimeria tenella [6] = assay: Antiparasitic activity against Eimeria tenella in chicken at 6.25 ppm in feed assessed as percent reduction in oocyst; assay type: functional; set-up: scale not given: the % may be the effect or the level left; how it was run: as §2
Salmonella typhimurium [7] = assay: […] against Salmonella Typhimurium TA98 at 6000 ug/plate by Ames microbial mutagenesis assay; assay type: functional, organism-based; settings: Salmonella enterica subsp. enterica serovar Typhimurium
How it was run: (§3)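 Plate-incorporation reverse mutation test: about 10^8 bacterial cells in molten top agar are mixed with test article in DMSO and cofactor plus S9 fraction (50 µL/plate) from induced male Sprague–Dawley rats. Plated in triplicate and incubated 37 °C for 48 h. Revertant colonies are counted automatically, as mean ± standard deviation (n = 3). A twofold or greater increase over solvent control counts as positive.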

Salmonella typhimurium [8] = assay: […] against Salmonella Typhimurium TA100 at 3000 ug/plate by Ames microbial mutagenesis assay; assay type: functional, organism-based; settings: Salmonella enterica subsp. enterica serovar Typhimurium; how it was run: as §3
Salmonella typhimurium [9] = assay: […] against Salmonella Typhimurium TA98 at 3000 ug/plate by Ames microbial mutagenesis assay; assay type: functional, organism-based; settings: Salmonella enterica subsp. enterica serovar Typhimurium; how it was run: as §3
Eimeria acervulina [10] = assay: Antiparasitic activity against Eimeria acervulina in chicken at 12.5 ppm in feed assessed as percent reduction in oocyst; assay type: functional; set-up: scale not given: the % may be the effect or the level left; how it was run: as §1
Salmonella typhimurium [11] = assay: […] against Salmonella Typhimurium TA100 at 6000 ug/plate by Ames microbial mutagenesis assay; assay type: functional, organism-based; settings: Salmonella enterica subsp. enterica serovar Typhimurium; how it was run: as §3

Row | Compound | IC50 [3] | Activity (Eimeria acervulina [1]) | Activity (Eimeria tenella [2]) | other results
1 | CN(C)Cc1ccn2c(-c3ccnc(N)n3)c(-c3ccc(F)cc3)nc2c1 | 0.11 nM | – | – | Activity (Eimeria tenella [4]): >=80%; Activity (Eimeria acervulina [5]): 50%; Activity (Eimeria tenella [6]): 50%; Activity (Salmonella typhimurium [7]): Active; Activity (Salmonella typhimurium [8]): Active; Activity (Salmonella typhimurium [9]): Active; Activity (Eimeria acervulina [10]): >=80%; Activity (Salmonella typhimurium [11]): Active
2 | Nc1nccc(-c2c(-c3ccc(F)cc3)nc3cc(Cl)ccn23)n1 | 2.7 nM | <50% | <50% | –
3 | CN(C)Cc1ccn2c(-c3ccnc(NCC(C)(C)C)n3)c(-c3ccc(F)cc3)nc2c1 | 0.15 nM | – | – | Activity (Eimeria tenella [4]): >=80%; Activity (Eimeria acervulina [10]): >=80%
4 | CNCc1ccn2c(-c3ccnc(N)n3)c(-c3ccc(F)cc3)nc2c1 | 0.15 nM | <50% | <50% | –
5 | CCCNc1nccc(-c2c(-c3ccc(F)cc3)nc3cc(CN(C)C)ccn23)n1 | 0.13 nM | – | – | Activity (Eimeria tenella [4]): >=80%; Activity (Eimeria acervulina [10]): >=80%
6 | CN(C)Cc1ccn2c(-c3ccncn3)c(-c3ccc(F)cc3)nc2c1 | 1.9 nM | <50% | <50% | –
7 | Nc1nccc(-c2c(-c3ccc(F)cc3)nc3cc(C4CCNCC4)ccn23)n1 | 0.05 nM | <50% | <50% | –
8 | CN1CCC(c2ccn3c(-c4ccnc(N)n4)c(-c4ccc(F)cc4)nc3c2)CC1 | 0.04 nM | – | – | Activity (Eimeria acervulina [5]): >=80%; Activity (Eimeria tenella [6]): >=80%; Activity (Salmonella typhimurium [7]): Active; Activity (Salmonella typhimurium [8]): Active; Activity (Salmonella typhimurium [9]): Active; Activity (Eimeria acervulina [10]): 50%; Activity (Salmonella typhimurium [11]): Active
9 | NCc1ccn2c(-c3ccnc(N)n3)c(-c3ccc(F)cc3)nc2c1 | 0.18 nM | <50% | <50% | –

More lines, in order of falling IC50 [3], values ahead:

Row | IC50 [3] | Compound | Activity (Eimeria acervulina [1]) | Activity (Eimeria tenella [2]) | other results
10 | 11.3 nM | N#Cc1ccn2c(-c3ccnc(N)n3)c(-c3ccc(F)cc3)nc2c1 | <50% | <50% | –
11 | 2.7 nM | Nc1nccc(-c2c(-c3ccc(F)cc3)nc3cc(CO)ccn23)n1 | <50% | <50% | –
12 | 2.6 nM | COc1nccc(-c2c(-c3ccc(F)cc3)nc3cc(CN(C)C)ccn23)n1 | <50% | <50% | –
13 | 2.5 nM | CN(C)Cc1ccn2c(-c3ccnc(N(C)C)n3)c(-c3ccc(F)cc3)nc2c1 | <50% | <50% | –
14 | 0.17 nM | CNc1nccc(-c2c(-c3ccc(F)cc3)nc3cc(CN(C)C)ccn23)n1 | >=80% | >=80% | –
15 | 0.081 nM | CN(C)Cc1ccn2c(-c3ccnc(NCc4ccccc4)n3)c(-c3ccc(F)cc3)nc2c1 | >=80% | >=80% | –
